Laboratory results: ChEMBL document CHEMBL1139173, “Novel selective human mitochondrial kinase inhibitors: design, synthesis and enzymatic activity” (Bioorg Med Chem, 2007)
Active and inactive are the calls of the source. The calls are words filed in the database; no cut-off is given here.

Key:
[1] = biological target: T1, Thymidine kinase (Human alphaherpesvirus 1, UniProt Q9QNF7); test: Inhibition of HSV1 TK assessed as [methyl-3H]dThd phosphorylation
T1 sequence (Q9QNF7 whole entry): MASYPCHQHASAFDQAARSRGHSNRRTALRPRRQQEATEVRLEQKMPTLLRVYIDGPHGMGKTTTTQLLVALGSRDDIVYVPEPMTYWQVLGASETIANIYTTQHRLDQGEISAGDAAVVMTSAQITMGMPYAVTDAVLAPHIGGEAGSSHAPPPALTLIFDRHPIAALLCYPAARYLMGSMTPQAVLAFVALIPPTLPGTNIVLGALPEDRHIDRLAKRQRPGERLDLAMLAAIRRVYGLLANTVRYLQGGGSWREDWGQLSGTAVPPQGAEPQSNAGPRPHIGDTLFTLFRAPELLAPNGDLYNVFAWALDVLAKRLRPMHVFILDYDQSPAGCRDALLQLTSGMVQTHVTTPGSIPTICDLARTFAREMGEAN
In short: (§1)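 Purified recombinant GST-fusion kinases (from pGEX-5X-1 cDNAs) assayed in 50 mM Tris–HCl pH 8.0, 2.5 mM MgCl₂, 10 mM DTT, 0.5 mM CHAPS, 3 mg/mL BSA, 2.5 mM ATP, 0.25 µCi [methyl-³H]dThd (2 µM), ± varying inhibitor levels, 37 °C for 30 min. Reactions spotted on DE-81 filter disks, washed, and counted by scintillation. IC50 is the concentration halving dThd phosphorylation.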

[2] = biological target: T2, Thymidine kinase 2, mitochondrial (Homo sapiens, UniProt O00142); test: Inhibition of human TK2 assessed as [methyl-3H]dThd phosphorylation; in short: as §1
T2 sequence (O00142 whole entry): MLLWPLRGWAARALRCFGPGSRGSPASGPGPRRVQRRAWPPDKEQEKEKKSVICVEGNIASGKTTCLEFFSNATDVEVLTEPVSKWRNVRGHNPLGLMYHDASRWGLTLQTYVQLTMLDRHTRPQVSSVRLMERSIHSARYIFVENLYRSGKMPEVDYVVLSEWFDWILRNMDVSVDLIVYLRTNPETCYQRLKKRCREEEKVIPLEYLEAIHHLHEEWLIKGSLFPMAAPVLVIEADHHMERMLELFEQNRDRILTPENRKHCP

[3] = biological target: T3, Thymidine kinase (Varicella-zoster virus (strain Dumas) (HHV-3) (Human herpesvirus 3), UniProt P09250); test: Inhibition of VZV TK assessed as [methyl-3H]dThd phosphorylation; parameters: species or system Human alphaherpesvirus 3
T3 sequence (P09250 whole entry): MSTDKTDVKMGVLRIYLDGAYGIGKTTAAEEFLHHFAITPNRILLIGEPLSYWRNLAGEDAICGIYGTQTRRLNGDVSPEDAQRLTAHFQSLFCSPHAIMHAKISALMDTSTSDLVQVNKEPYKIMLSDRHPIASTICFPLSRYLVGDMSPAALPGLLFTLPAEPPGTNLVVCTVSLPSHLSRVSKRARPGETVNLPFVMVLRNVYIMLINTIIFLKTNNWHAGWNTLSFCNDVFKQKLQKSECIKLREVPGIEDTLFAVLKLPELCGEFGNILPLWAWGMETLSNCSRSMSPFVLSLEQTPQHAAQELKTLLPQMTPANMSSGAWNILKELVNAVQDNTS

[4] = biological target: T4, Deoxynucleoside kinase (Drosophila melanogaster, UniProt Q9XZT6); test: Inhibition of Drosophila melanogaster dNK assessed as [methyl-3H]dThd phosphorylation
T4 sequence (Q9XZT6 whole entry): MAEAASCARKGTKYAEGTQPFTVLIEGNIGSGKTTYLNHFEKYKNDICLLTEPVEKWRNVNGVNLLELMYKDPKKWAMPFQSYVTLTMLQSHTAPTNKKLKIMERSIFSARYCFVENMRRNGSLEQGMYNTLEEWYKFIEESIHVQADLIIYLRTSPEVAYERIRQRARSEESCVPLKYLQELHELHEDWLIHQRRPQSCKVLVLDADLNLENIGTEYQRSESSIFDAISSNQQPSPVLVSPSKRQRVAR
In short: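 Purified recombinant enzyme expressed as a GST fusion. Mix: 50 mM Tris–HCl pH 8.0, 2.5 mM MgCl2, 10 mM DTT, 0.5 mM CHAPS, 3 mg/mL BSA, 2.5 mM ATP, 2 µM [methyl-3H]dThd (0.25 µCi). Incubated 37 °C, 30 min, with varied inhibitor levels. Aliquots spotted on DE-81 disks, washed, scintillation-counted.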

[5] = biological target: T5, Thymidine kinase, cytosolic (Homo sapiens, UniProt P04183); test: Inhibition of human TK1 assessed as [methyl-3H]dThd phosphorylation; in short: as §1
T5 sequence (P04183 whole entry): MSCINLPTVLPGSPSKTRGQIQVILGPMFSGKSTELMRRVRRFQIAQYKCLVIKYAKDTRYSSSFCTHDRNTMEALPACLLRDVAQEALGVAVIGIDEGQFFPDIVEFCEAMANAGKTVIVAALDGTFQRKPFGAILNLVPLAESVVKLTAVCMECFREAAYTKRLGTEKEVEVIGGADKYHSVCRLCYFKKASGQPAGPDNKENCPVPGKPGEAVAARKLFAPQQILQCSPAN

[6] = Toxicity assessed as inhibition of mitochondrial function in human fibroblasts above 100 uM; format: cell-based; details: fibroblast
In short: (§2)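 Primary fibroblasts from healthy-volunteer forearm skin biopsies were used stationary. They were kept at 37 °C in 5% CO₂ in one of two media: permissive DMEM UP (4.5 g/l glucose, 10% FCS, 50 µg/ml uridine) or restrictive GAL (glucose-free RPMI, 50 µM galactose, 10% dialyzed FCS). Cells were exposed to a range of concentrations for 1 week. Viability was counted by trypan blue exclusion.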

[7] = biological target: T2, Thymidine kinase 2, mitochondrial; test: Inhibition of human fibroblast mitochondrial TK2 using dThd substrate
In short: (§3)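 Done on mitochondria isolated from human fibroblasts rather than on recombinant enzymes. TK2 activity was measured with dThd or dCyd as substrate. dGK activity was measured as a control. Read-out was IC50.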

[8] = biological target: T2, Thymidine kinase 2, mitochondrial; test: Inhibition of human fibroblast mitochondrial TK2 using dCyd substrate; in short: as §3
[9] = Toxicity assessed as inhibition of mitochondrial function in normal fibroblasts upto 100 uM; format: cell-based; details: human, fibroblast; in short: as §2
[10] = tested on: Fibroblast; test: Decrease in cytochrome c oxidase to succinate dehydrogenase ratio in human fibroblasts; format: functional, cell-based
In short: (§4)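 Stationary normal skin fibroblasts were exposed to various concentrations for one week in permissive medium (glucose, uridine, 10% FCS). Cytochrome c oxidase (complex IV) and succinate dehydrogenase (complex II) activities were then assayed. COX/SDH ratios were calculated, with SDH as the mtDNA-independent control.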

[11] = biological target: T6, Deoxyguanosine kinase, mitochondrial (Homo sapiens, UniProt Q16854); test: Inhibition of human fibroblast mitochondrial deoxyguanosine kinase; in short: as §3
T6 sequence (Q16854 whole entry): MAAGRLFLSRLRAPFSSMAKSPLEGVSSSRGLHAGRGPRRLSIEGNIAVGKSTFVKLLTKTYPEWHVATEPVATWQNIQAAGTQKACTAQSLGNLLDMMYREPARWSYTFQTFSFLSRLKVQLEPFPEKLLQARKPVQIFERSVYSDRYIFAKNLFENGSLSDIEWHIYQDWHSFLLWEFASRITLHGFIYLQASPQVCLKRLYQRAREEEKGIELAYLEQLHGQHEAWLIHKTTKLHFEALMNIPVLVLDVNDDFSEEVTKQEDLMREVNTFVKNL

[12] = Toxicity against human fibroblast cells assessed as alteration of cellular viability upto 60 uM; format: cell-based; in short: as §2
[13] = Toxicity against human fibroblast cells assessed as alteration of mitochondrial function up to 60 uM; format: cell-based; in short: as §2
[14] = biological target: Deoxyguanosine kinase, mitochondrial (Homo sapiens) (UniProt Q16854); test: Inhibition of human fibroblast mitochondrial deoxyguanosine kinase
[15] = tested on: Fibroblast; test: Decrease in nuclear DNA in human fibroblasts at 100 uM; format: functional; parameters: scale not given: the % may be the effect or the level left
[16] = organism: Homo sapiens; test: Inhibition of human fibroblast mitochondrial cytochrome c oxidase; in short: as §4

| Compound | IC50 [1] [µM] | IC50 [2] [µM] | IC50 [3] [µM] | IC50 [4] [µM] | IC50 [5] [µM] | also measured |
| --- | --- | --- | --- | --- | --- | --- |
| CC(C)(C)OC(=O)NCCCC(=O)O[C@H]1[C@H](O)[C@@H](CO)O[C@H]1n1cc(/C=C/Br)c(=O)[nH]c1=O | 485 | 55 | 130 | 133 | – | – |
| CCCCCCCC(=O)O[C@H]1[C@H](O)[C@@H](CO)O[C@H]1n1cnc2c(=O)[nH]c(N)nc21 | > 500 | > 500 | > 500 | > 500 | > 500 | – |
| CC(C)(C)OC(=O)NCCCCCC(=O)O[C@H]1[C@H](O)[C@@H](CO)O[C@H]1n1cc(/C=C/Br)c(=O)[nH]c1=O | ≥ 500 | 61 | 277 | 77 | – | – |
| CCCCCCCCCC(=O)O[C@H]1[C@H](O)[C@@H](CO)O[C@H]1n1cc(C)c(=O)[nH]c1=O | ≥ 1000 | – | – | – | – | – |
| CCCCCCCCO[C@H]1[C@H](O)[C@@H](CO)O[C@H]1n1cc(C)c(=O)[nH]c1=O | > 1000 | – | – | – | – | – |
| Cc1cn([C@@H]2O[C@H](CO)[C@@H](O)[C@@H]2OCc2ccccc2)c(=O)[nH]c1=O | > 1000 | 801 | > 1000 | > 1000 | > 1000 | – |
| CC(C)(C)OC(=O)NCCCCCCCC(=O)O[C@H]1[C@H](O)[C@@H](CO)O[C@H]1n1cc(/C=C/Br)c(=O)[nH]c1=O | 447 | 6.4 | 349 | 74 | – | – |
| COCC(=O)O[C@H]1[C@H](O)[C@@H](CO)O[C@H]1n1cc(/C=C/Br)c(=O)[nH]c1=O | 84 | – | – | 215 | – | – |
| CCCCCCCC(=O)O[C@H]1[C@H](O)[C@@H](CO)O[C@H]1n1cc(C)c(=O)[nH]c1=O | > 1000 | 120 | > 1000 | > 1000 | > 1000 | – |
| CCCCCCCCCC(=O)N[C@H]1[C@H](O)[C@@H](CO)O[C@H]1n1cc(C)c(=O)[nH]c1=O | > 500 | 480 | > 500 | > 500 | – | – |
| CC(C)(C)OC(=O)NCCCCCCCCCCCC(=O)O[C@H]1[C@H](O)[C@@H](CO)O[C@H]1n1cc(/C=C/Br)c(=O)[nH]c1=O | > 500 | 3.8 | > 500 | ≥ 500 | – | – |
| CCCCCCCCO[C@H]1[C@H](O)[C@@H](CO)O[C@H]1n1cc(C)c(=O)n(CCCCCCCC)c1=O | > 1000 | > 1000 | > 1000 | > 1000 | – | – |
| CCCCCCCC(=O)Nc1nc2c(ncn2[C@@H]2O[C@H](CO)[C@@H](O)[C@@H]2OC(=O)CCCCCCC)c(=O)[nH]1 | > 500 | > 500 | > 500 | > 500 | > 500 | – |
| Nc1ccn([C@@H]2O[C@H](CO)[C@@H](O)[C@@H]2O)c(=O)n1 [CYTARABINE] | > 1000 | – | – | – | – | – |
| CCCCC(=O)O[C@H]1[C@H](O)[C@@H](CO)O[C@H]1n1cc(C)c(=O)[nH]c1=O | > 1000 | – | – | – | – | – |
| Cc1cn([C@@H]2O[C@H](CO)[C@@H](O)[C@@H]2O)c(=O)[nH]c1=O | 24 | – | – | – | – | – |
| CCCCCCCCCCCC(=O)O[C@H]1[C@H](O)[C@@H](CO)O[C@H]1n1cc(C)c(=O)[nH]c1=O | ≥ 1000 | – | – | – | ≥ 1000 | – |
| CCCCCCCCn1c(=O)c(C)cn([C@@H]2O[C@H](CO)[C@@H](O)[C@@H]2O)c1=O | > 500 | > 500 | > 500 | > 500 | > 500 | – |
| NCCCCCC(=O)O[C@H]1[C@H](O)[C@@H](CO)O[C@H]1n1cc(/C=C/Br)c(=O)[nH]c1=O | 322 | > 500 | 94 | > 500 | > 500 | – |
| CCCCCCCCCC(=O)O[C@H]1[C@H](O)[C@@H](CO)O[C@H]1n1cc(/C=C/Br)c(=O)[nH]c1=O | > 1000 | – | – | – | – | Activity [6]: Toxic; IC50 [7]: 40 µM; IC50 [8]: 97 µM; Activity [9]: Active; Activity [10]: Active; IC50 [11]: > 1000 µM; Activity [12]: Non-toxic; Activity [13]: Not Active; IC50 [14]: > 1000 µM; Activity [15]: 50%; Activity [16]: Active |
| CCCCC(=O)O[C@H]1[C@H](O)[C@@H](CO)O[C@H]1n1cnc2c(=O)[nH]c(N)nc21 | > 500 | > 500 | > 500 | > 500 | > 500 | – |
| COc1ccc(CC(=O)O[C@H]2[C@H](O)[C@@H](CO)O[C@H]2n2cc(/C=C/Br)c(=O)[nH]c2=O)cc1 | 68 | 44 | 39 | 182 | – | – |
| O=c1[nH]c(=O)n([C@@H]2O[C@H](CO)[C@@H](O)[C@@H]2O)cc1/C=C/Br [SORIVUDINE] | 3.6 | 43 | 3.2 | 28 | > 500 | – |
| CCCCCCCC(=O)O[C@H]1[C@H](O)[C@@H](CO)O[C@H]1n1cc(/C=C/Br)c(=O)[nH]c1=O | ≥ 1000 | – | – | – | – | – |
| O=C(Cc1ccccc1)O[C@H]1[C@H](O)[C@@H](CO)O[C@H]1n1cc(/C=C/Br)c(=O)[nH]c1=O | 247 | 74 | 268 | 419 | – | – |
| NCCCC(=O)O[C@H]1[C@H](O)[C@@H](CO)O[C@H]1n1cc(/C=C/Br)c(=O)[nH]c1=O | 17 | 187 | 3.6 | 160 | > 500 | – |
| Nc1nc2c(ncn2[C@@H]2O[C@H](CO)[C@@H](O)[C@@H]2O)c(=O)[nH]1 | > 500 | > 500 | > 500 | > 500 | > 500 | – |
